Source: ChEMBL document CHEMBL1255470, “Effect of ceftaroline on normal human intestinal microflora” (Antimicrob Agents Chemother, 2010)
Converted amounts (≈) assume the structure as drawn. The source made the active and inactive calls. No cut-off for these calls is given here.

Assays:
Clostridium septicum = experiment: Antibacterial activity against Clostridium septicum by broth microdilution method; type: functional
Clostridioides difficile [1] = experiment: Antibacterial activity against Clostridium difficile by broth microdilution method; type: functional
Prevotella = experiment: Antibacterial activity against Prevotella by broth microdilution method; type: functional
Homo sapiens [2] = experiment: Toxicity against healthy human assessed as occurrence of urinary infection at […], iv administered every 12 hrs for 7 days measured on day 9; type: organism-based, Urine; design: route intravenous; conditions: in vivo
Enterococcus = experiment: Antibacterial activity against Enterococcus in healthy human intestine at […], iv administered every 12 hrs for 7 days measured on day 21; type: functional, organism-based
Method in brief: (§1)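 Twelve healthy adults (6 male, 6 female, 20–41 y) received 600 mg by i.v. infusion over 60 min q12h, 13 doses over 7 days. Feces were collected on days −1, 2, 5, 7, 9, 14 and 21 (first specimen of the day) and frozen at −70°C. Samples were suspended in prereduced peptone yeast extract and 10-fold diluted onto nonselective and selective agars. Aerobic plates were incubated 24 h and anaerobic jars 48 h, both at 37°C. Counts were expressed as log CFU/g, with a detection limit of 10^2, and compared by Wilcoxon signed-rank test.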

Candida albicans = experiment: Antifungal activity against Candida albicans in healthy human intestine at […], iv administered every 12 hrs for 7 days measured on day 21; type: functional, organism-based; method in brief: as §1
Escherichia coli [3] = experiment: Antibacterial activity against Escherichia coli in healthy human intestine assessed as log reduction in bacterial count per gram of feces at […], iv administered every 12 hrs for 7 days measured on day 7; type: functional; method in brief: as §1
Escherichia coli [4] = experiment: Antibacterial activity against Escherichia coli in healthy human intestine assessed as log reduction in bacterial count per gram of feces at […], iv administered every 12 hrs for 7 days measured on day 9; type: functional; method in brief: as §1
Escherichia coli [5] = experiment: Antibacterial activity against Escherichia coli in healthy human intestine assessed as decrease in bacterial count at […], iv administered every 12 hrs for 7 days measured on day 14; type: functional, organism-based; method in brief: as §1
Enterobacteriaceae = experiment: Antibacterial activity against Enterobacteriaceae in healthy human intestine assessed as decrease in bacterial count at […], iv administered every 12 hrs for 7 days measured on day 14; type: functional, organism-based; method in brief: as §1
Bifidobacterium = experiment: Antibacterial activity against Bifidobacterium in healthy human intestine assessed as log reduction in bacterial count per gram of feces at […], iv administered every 12 hrs for 7 days measured on day 7; type: functional; method in brief: as §1
Lactobacillus = experiment: Antibacterial activity against Lactobacillus in healthy human intestine assessed as log reduction in bacterial count per gram of feces at […], iv administered every 12 hrs for 7 days measured on day 7; type: functional; method in brief: as §1
Clostridium = experiment: Antibacterial activity against Clostridium in healthy human intestine assessed as decrease in bacterial count at […], iv administered every 12 hrs for 7 days measured on day 7; type: functional, organism-based; method in brief: as §1
Bacteroides sp. = experiment: Antibacterial activity against Bacteroides sp. in healthy human intestine assessed as decrease in bacterial count at […], iv administered every 12 hrs for 7 days measured on day 21; type: functional, organism-based; method in brief: as §1
Homo sapiens [6] = experiment: Toxicity against healthy human assessed as effect on ECG parameters at […], iv administered every 12 hrs for 7 days measured on day 9; type: organism-based; design: route intravenous; conditions: in vivo
Bacteroides fragilis [7] = experiment: Antibacterial activity against Bacteroides fragilis ATCC 25285 after 48 hrs by CLSI method; type: functional; conditions: NCTC 9343, 48 h
Method in brief: (§2)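 Agar dilution MIC per CLSI anaerobe guidance, with 10^5 CFU per spot inoculum and 48 h incubation. The reference strain was run alongside new colonizing fecal isolates. MIC was taken as the lowest drug concentration giving complete growth inhibition. A provisional resistance breakpoint of 4 mg/liter was applied.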

Clostridioides difficile [8] = experiment: Antibacterial activity against Clostridium difficile ATCC 700057 after 48 hrs by CLSI method; type: functional; conditions: ATCC 700057, 48 h; method in brief: as §2
Staphylococcus aureus = experiment: Antibacterial activity against Staphylococcus aureus ATCC 29213 at =< 4 mg/L after 48 hrs by CLSI method; type: functional, organism-based
Enterococcus faecalis = experiment: Antibacterial activity against Enterococcus faecalis ATCC 29212 at =< 4 mg/L after 48 hrs by CLSI method; type: functional, organism-based
Escherichia coli [9] = experiment: Antibacterial activity against Escherichia coli ATCC 25922 at =< 4 mg/L after 48 hrs by CLSI method; type: functional, organism-based
Bacteroides fragilis [10] = experiment: Antibacterial activity against Bacteroides fragilis by broth microdilution method; type: functional
Homo sapiens [11] = experiment: Toxicity against healthy human assessed as effect on hematological parameters at […], iv administered every 12 hrs for 7 days measured on day 9; type: organism-based; design: route intravenous; conditions: in vivo
Propionibacterium = experiment: Antibacterial activity against Propionibacterium by broth microdilution method; type: functional
Peptostreptococcus sp. = experiment: Antibacterial activity against Peptostreptococcus sp. by broth microdilution method; type: functional
Clostridium perfringens = experiment: Antibacterial activity against Clostridium perfringens by broth microdilution method; type: functional

CCO/N=C(\C(=O)N[C@@H]1C(=O)N2C(C(=O)[O-])=C(Sc3nc(-c4cc[n+](C)cc4)cs3)CS[C@H]12)c1nsc(NP(=O)(O)O)n1 [CEFTAROLINE FOSAMIL] gave an MIC90 (Clostridium septicum) of 4 µg/mL (≈ 5.84 µM), an MIC90 (Clostridioides difficile [1]) of 4 µg/mL (≈ 5.84 µM) and an MIC90 (Prevotella) of over 32 µg/mL. For the same compound, the Activity (Homo sapiens [2]) was “Non-toxic”, the Activity (Enterococcus) was “inactive” and the Activity (Candida albicans) was “inactive”. For the same compound, the log10cfu (Escherichia coli [3]) was 2, the log10cfu (Escherichia coli [4]) was 1.5 and the inhibition (Escherichia coli [5]) was “Active”. The inhibition (Enterobacteriaceae) was “inactive”, the log10cfu (Bifidobacterium) was 2.1 and the log10cfu (Lactobacillus) was 1.7. The inhibition (Clostridium) was “inactive”, the inhibition (Bacteroides sp.) was “inactive” and the Activity (Homo sapiens [6]) was “Non-toxic”. The MIC (Bacteroides fragilis [7]) was at least 64 µg/mL, the MIC (Clostridioides difficile [8]) was 4 µg/mL (≈ 5.84 µM) and the Activity (Staphylococcus aureus) was “Active”. The Activity (Enterococcus faecalis) was “Active”, the Activity (Escherichia coli [9]) was “Active” and the MIC90 (Bacteroides fragilis [10]) was over 32 µg/mL. The Activity (Homo sapiens [11]) was “Non-toxic”, the MIC90 (Propionibacterium) was 4 µg/mL (≈ 5.84 µM) and the MIC90 (Peptostreptococcus sp.) was 4 µg/mL (≈ 5.84 µM). For the same compound, the MIC90 (Clostridium perfringens) was 4 µg/mL (≈ 5.84 µM).
